According to ChEMBL document CHEMBL1156771, “Synthesis and antimalarial evaluation of 1, 3, 5-trisubstituted pyrazolines” (Eur J Med Chem, 2010):
Active and inactive are the calls of the source. The calls are words filed in the database; no cut-off is given here.

What was measured:
[1] = Cytotoxicity against human HeLa cells after 72 hrs by neutral red uptake assay; type: cell-based
Method in brief: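 HeLa cells grown in EMEM with 10% FBS were seeded at 2×10^3 per well and left overnight at 37 °C, 5% CO2. They were exposed to two-fold serial dilutions from DMSO stocks (DMSO ≤0.1%) in duplicate for 72 h. Cells were fixed in glutaraldehyde, stained with 0.2% neutral red and lysed in acid ethanol, then read at 550 nm against DMSO controls. The value reported is MNTD, the highest concentration giving 100% survival.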

Plasmodium falciparum [2] = assay: Antiplasmodial activity against chloroquine-sensitive Plasmodium falciparum MRC-02 infected in human erythrocyte assessed as inhibition of schizont maturation after 24 hrs; type: functional, organism-based; details: MRC-02, 24 h
Method in brief: (§1)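 Sorbitol-synchronised ring-stage culture in human B+ erythrocytes, in RPMI-1640 with 25 mM HEPES, 10% AB+ serum and 0.2% bicarbonate under 5% CO2. Parasitaemia was set at 1–1.5%. Cultures were exposed to two-fold serial dilutions for 24 h at 37 °C (ethanol ≤0.5% final), duplicate wells per dose. Schizonts per 100 asexual parasites were counted on Giemsa smears. Inhibition = (1−Nt/Nc)×100.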

[3] = Inhibition of beta-hematin formation by BHIA assay; type: functional
Method in brief: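 Compounds (6 to 0.3 mM) were incubated with hematin in the presence of glacial acetic acid at 37 °C for 24 h. Water or ethanol served as controls. The pellet was washed with DMSO to remove unconverted hematin, and the remaining β-hematin was dissolved in 0.1 N NaOH. Absorbance was read at 405 nm to derive BHIA50.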

[4] = Selectivity ratio of CC50 for human HeLa cells to IC50 for Plasmodium falciparum MRC-02; type: ADME, cell-based; details: read-out: Ratio CC50/IC50
Method in brief: (§2)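 The IC50 came from sorbitol-synchronized ring-stage cultures at 1–1.5% parasitemia in human B+ erythrocytes in RPMI-1640/HEPES with 10% AB+ serum, given two-fold dilutions (ethanol ≤0.5% final). Cultures ran 24 h at 37 °C in duplicate, and schizonts per 100 asexual parasites were counted on Giemsa smears.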

Plasmodium falciparum [5] = assay: Antiplasmodial activity against chloroquine-resistant Plasmodium falciparum RKL09 infected in human erythrocyte assessed as inhibition of schizont maturation after 24 hrs; type: functional, organism-based; details: RKL09, 24 h; method in brief: as §1
[6] = Selectivity ratio, CC50 for human HeLa cells to IC50 for Plasmodium falciparum RKL09; type: ADME, cell-based; details: read-out: Ratio CC50/IC50; method in brief: as §2
Plasmodium berghei [7] = assay: Antimalarial activity against Plasmodium berghei ANKA infected in Swiss albino mice (Mus musculus) assessed as suppression of parasitemia at 50 mg/kg/day, perorally for 4 days; type: functional; details: route oral
Method in brief: (§3)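 Peters' 4-day suppressive test in male Swiss albino mice (18–20 g), five per group. Mice were infected intraperitoneally with about 30% P. berghei-infected donor erythrocytes, then dosed orally 4 h later and on days 0–3. Controls received the suspending solvent. Giemsa-stained tail smears were read on days 4 and 7; % suppression was calculated against controls. Survival was followed for 28 days for MST.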

Plasmodium berghei [8] = assay: Antimalarial activity against Plasmodium berghei ANKA infected in Swiss albino mice (Mus musculus) assessed as mean survival time at 25 mg/kg/day, perorally for 4 days measured after 28 days; type: functional; details: route oral
Method in brief: (§4)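 Peters 4-day suppressive test in male Swiss albino mice (18–20 g), groups of five. Mice inoculated intraperitoneally with P. berghei ANKA-infected erythrocytes from a donor mouse. Oral dosing began 4 h later and was given once daily on days 0–3. Vehicle controls received the suspending solvent. Mean survival time was taken from deaths over a 28-day observation period.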

Plasmodium berghei [9] = assay: Antimalarial activity against Plasmodium berghei ANKA infected in Swiss albino mice (Mus musculus) assessed as suppression of parasitemia at 25 mg/kg/day, perorally for 4 days; type: functional; details: route oral; method in brief: as §3
Plasmodium berghei [10] = assay: Antimalarial activity against Plasmodium berghei ANKA infected in Swiss albino mice (Mus musculus) assessed as mean survival time at 50 mg/kg/day, perorally for 4 days measured after 28 days; type: functional; details: route oral; method in brief: as §4
Plasmodium berghei [11] = assay: Antimalarial activity against Plasmodium berghei ANKA infected in Swiss albino mice (Mus musculus) assessed as mean survival time at 8 mg/kg/day, perorally for 4 days measured after 28 days; type: functional, organism-based; method in brief: as §3
Plasmodium berghei [12] = assay: Antimalarial activity against Plasmodium berghei ANKA infected in Swiss albino mice (Mus musculus) assessed as suppression of parasitemia at 8 mg/kg/day, perorally for 4 days; type: functional; details: route oral; method in brief: as §3

Compound | MNTC at 72 h [1] [nM] | IC50 (Plasmodium falciparum [2]) [µM] | IC50 [3] [µM] | selectivity ratio [4] | IC50 (Plasmodium falciparum [5]) [µM] | selectivity ratio [6] | Activity (Plasmodium berghei [7]) [%] | Activity (Plasmodium berghei [8]) [days] | Activity (Plasmodium berghei [9]) [%] | Activity (Plasmodium berghei [10]) [days] | Activity (Plasmodium berghei [11]) | Activity (Plasmodium berghei [12]) [%]
O=C(c1cccnc1)N1N=C(c2ccc(O)cc2)CC1c1cccc([N+](=O)[O-])c1 (centres undefined) | 3750 | 0.106 | 2070 | 35.2 | 0.423 | 8.85 | – | – | – | – | – | –
COc1ccc(Br)cc1C1CC(c2ccc(O)cc2)=NN1C(=O)c1cccnc1 (centres undefined) | 2660 | 0.0495 | 1890 | 53.7 | 0.242 | 11 | – | – | – | – | – | –
COc1cc(C2CC(c3ccc(O)cc3)=NN2C(=O)c2cccnc2)cc(OC)c1OC (centres undefined) | 828 | 0.0265 | 1700 | 31.2 | 0.0425 | 19.5 | 43.7 | 9 | 32.78 | 11 | – | –
CCOc1ccc(C2CC(c3ccc(O)cc3)=NN2C(=O)c2cccnc2)cc1OC (centres undefined) | 3560 | – | 2390 | 47.5 | – | 16.6 | – | – | – | – | – | –
O=C(c1cccnc1)N1N=C(c2ccc(O)cc2)CC1c1ccccc1Br (centres undefined) | 3810 | 0.0272 | 1820 | 140 | 0.064 | 59.6 | 47.52 | 9 | 34.98 | 10.3 | – | –
O=C(c1cccnc1)N1N=C(c2ccc(O)cc2)CC1c1ccccc1 (centres undefined) | 1880 | 0.0304 | 1580 | 61.7 | 0.131 | 14.4 | – | – | – | – | – | –
Cc1ccccc1C1CC(c2ccc(O)cc2)=NN1C(=O)c1cccnc1 (centres undefined) | 1810 | 0.0625 | 2430 | 29 | 0.102 | 17.8 | – | – | – | – | – | –
O=C(c1cccnc1)N1N=C(c2ccc(O)cc2)CC1c1ccc(Cl)cc1Cl (centres undefined) | 1250 | 0.0375 | 1530 | 33.3 | 0.068 | 18.4 | 68.93 | 11.6 | 60.55 | 13.2 | – | –
Cc1ccc(C2CC(c3ccc(O)cc3)=NN2C(=O)c2cccnc2)cc1 (centres undefined) | 2190 | 0.0555 | 1570 | 39.4 | 0.0887 | 24.6 | – | – | – | – | – | –
O=C(c1cccnc1)N1N=C(c2ccc(O)cc2)CC1c1cccc(Br)c1 (centres undefined) | 3060 | 0.026 | 2060 | 118 | 0.0786 | 39 | – | – | – | – | – | –
CCN(CC)CCCC(C)Nc1ccnc2cc(Cl)ccc12.O=P(O)(O)O.O=P(O)(O)O (centres undefined) [CHLOROQUINE PHOSPHATE] | 66200 | – | 1890 | – | – | – | – | – | – | – | Active | 100
